Reference: ChEMBL document CHEMBL3232838, “Synthesis, crystal structure and biological evaluation of some novel 1,2,4-triazolo[3,4-b]-1,3,4-thiadiazoles and 1,2,4-triazolo[3,4-b]-1,3,4-thiadiazines” (Eur J Med Chem, 2014)
pIC50: −log10 of the molar value.

Tests used:
[1] = Anticancer activity against Syrian golden hamster BHK21 cells at 0.1 uM after 48 hrs by SRB assay; type: functional; conditions: Mesocricetus auratus, BHK-21, 48 h; read-out: GI
In short: (§1)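 RPMI-1640 culture with 10% heat-inactivated FBS, 2 mM glutamine, 1 mM pyruvate and penicillin/streptomycin at 37 °C, 5% CO2. Cells per 96-well well: H157 10⁴, BHK-21 5×10⁴. After 24 h, monolayers were exposed to 100, 10, 1 or 0.1 µM compound for 48 h, with vincristine as standard. Cells were fixed in cold 50% TCA (4 °C, 1 h) and stained with 0.4% SRB in 1% acetic acid (30 min). Dye was dissolved in 10 mM Tris and read at A490 minus A630. Read-out was percent inhibition.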

Leishmania major [2] = test: Antileishmanial activity against promastigote form of Leishmania major at 1 uM after 72 hrs by MTT assay; type: functional
In short: (§2)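 Log-phase promastigotes grown at 25 °C in phenol-red-free D-MEM/F-12 with 10% heat-inactivated FBS, washed in PBS, seeded at 2.5×10⁶/mL (100 µL/well). Compounds in triplicate wells, 72 h at 25 °C; amphotericin B standard. MTT (5 mg/mL stock) 3 h, stopped with 50% isopropanol/10% SDS, OD570 minus 690. Percent inhibition vs control; mean ± SEM of three independent experiments.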

Leishmania major [3] = test: Antileishmanial activity against promastigote form of Leishmania major at 100 uM after 72 hrs by MTT assay; type: functional; in short: as §2
[4] = molecular target: Intestinal-type alkaline phosphatase (Bos taurus) (UniProt P19111); test: (§3) Inhibition of calf intestinal alkaline phosphatase using p-nitrophenyl phosphate as substrate preincubated for 10 mins before substrate addition after 30 mins; set-up: concentration or dose not given beside the values
[5] = Anticancer activity against Syrian golden hamster BHK21 cells at 1 uM after 48 hrs by SRB assay; type: functional; conditions: Mesocricetus auratus, BHK-21, 48 h; read-out: GI; in short: as §1
NCI-H157 [6] = test: Anticancer activity against human NCI-H157 cells at 1 uM after 48 hrs by SRB assay; type: functional; conditions: NCI-H157, 48 h, read-out: GI; in short: as §1
NCI-H157 [7] = test: Anticancer activity against human NCI-H157 cells at 100 uM after 48 hrs by SRB assay; type: functional; conditions: NCI-H157, 48 h, read-out: GI; in short: as §1
NCI-H157 [8] = test: Anticancer activity against human NCI-H157 cells at 10 uM after 48 hrs by SRB assay; type: functional; conditions: NCI-H157, 48 h, read-out: GI; in short: as §1
NCI-H157 [9] = test: Anticancer activity against human NCI-H157 cells at 0.1 uM after 48 hrs by SRB assay; type: functional; conditions: NCI-H157, 48 h, read-out: GI; in short: as §1
Leishmania major [10] = test: Antileishmanial activity against promastigote form of Leishmania major at 0.1 uM after 72 hrs by MTT assay; type: functional; in short: as §2
[11] = Anticancer activity against Syrian golden hamster BHK21 cells at 100 uM after 48 hrs by SRB assay; type: functional; conditions: Mesocricetus auratus, BHK-21, 48 h; read-out: GI; in short: as §1
Leishmania major [12] = test: Antileishmanial activity against promastigote form of Leishmania major at 10 uM after 72 hrs by MTT assay; type: functional; in short: as §2
Cholinesterase = Cholinesterase (Homo sapiens, UniProt P06276); test: Inhibition of human BChE using butyrylthiocholine iodide as substrate preincubated for 10 mins before substrate addition after 15 mins by Ellman's method
In short: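 Ellman assay in 50 mM Tris-HCl, 0.1 M NaCl, 0.02 M MgCl2, pH 8.0, with DMSO at 1% final. hBChE (3.4 U/mg) is preincubated with compound for 10 min at 25 °C. Blanks lack enzyme or substrate. IC50 from linear regression.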

[13] = Anticancer activity against Syrian golden hamster BHK21 cells at 10 uM after 48 hrs by SRB assay; type: functional; conditions: Mesocricetus auratus, BHK-21, 48 h; read-out: GI; in short: as §1
[14] = molecular target: Acetylcholinesterase (Electrophorus electricus) (UniProt O42275); test: (§4) Inhibition of electric eel acetylcholinesterase using acetylthiocholine iodide as substrate preincubated for 10 mins before substrate addition after 15 mins by Ellman's method
Acetylcholinesterase = Acetylcholinesterase (Electrophorus electricus, UniProt O42275); test: as §4
[15] = molecular target: Intestinal-type alkaline phosphatase (Bos taurus, UniProt P19111); test: as §3
Intestinal-type alkaline phosphatase, sequence (P19111 whole entry): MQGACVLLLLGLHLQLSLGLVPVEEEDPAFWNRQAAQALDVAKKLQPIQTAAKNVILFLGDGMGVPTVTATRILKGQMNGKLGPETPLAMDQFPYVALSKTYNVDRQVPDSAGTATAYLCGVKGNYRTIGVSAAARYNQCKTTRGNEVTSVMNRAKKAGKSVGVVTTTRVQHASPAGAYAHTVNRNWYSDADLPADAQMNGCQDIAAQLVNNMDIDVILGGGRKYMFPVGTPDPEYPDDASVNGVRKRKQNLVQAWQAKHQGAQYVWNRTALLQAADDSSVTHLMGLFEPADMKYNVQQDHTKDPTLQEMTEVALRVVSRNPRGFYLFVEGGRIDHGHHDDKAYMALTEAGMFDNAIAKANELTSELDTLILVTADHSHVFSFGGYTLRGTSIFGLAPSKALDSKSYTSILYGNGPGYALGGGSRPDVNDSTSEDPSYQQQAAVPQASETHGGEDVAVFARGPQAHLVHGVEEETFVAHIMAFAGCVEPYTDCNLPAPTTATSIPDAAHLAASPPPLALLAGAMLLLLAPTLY

Cholinesterase, sequence (P06276 whole entry): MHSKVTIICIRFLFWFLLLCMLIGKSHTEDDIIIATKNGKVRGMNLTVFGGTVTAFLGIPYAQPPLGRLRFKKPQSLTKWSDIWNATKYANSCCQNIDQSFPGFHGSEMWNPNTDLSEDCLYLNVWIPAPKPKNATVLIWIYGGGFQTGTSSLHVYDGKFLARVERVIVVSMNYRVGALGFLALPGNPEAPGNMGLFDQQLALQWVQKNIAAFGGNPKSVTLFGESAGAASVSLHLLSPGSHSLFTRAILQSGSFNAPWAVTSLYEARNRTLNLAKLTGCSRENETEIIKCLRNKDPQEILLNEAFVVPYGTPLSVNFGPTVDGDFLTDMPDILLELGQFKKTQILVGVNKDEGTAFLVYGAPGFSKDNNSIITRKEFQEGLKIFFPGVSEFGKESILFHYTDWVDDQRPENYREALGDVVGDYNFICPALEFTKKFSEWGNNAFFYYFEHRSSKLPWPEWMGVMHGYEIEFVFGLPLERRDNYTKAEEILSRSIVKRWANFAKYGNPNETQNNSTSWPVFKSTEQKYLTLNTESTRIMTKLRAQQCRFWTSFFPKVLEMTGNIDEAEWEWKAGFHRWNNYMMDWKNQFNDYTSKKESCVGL
Acetylcholinesterase (Electrophorus electricus), sequence (O42275 24-633 limits assumed): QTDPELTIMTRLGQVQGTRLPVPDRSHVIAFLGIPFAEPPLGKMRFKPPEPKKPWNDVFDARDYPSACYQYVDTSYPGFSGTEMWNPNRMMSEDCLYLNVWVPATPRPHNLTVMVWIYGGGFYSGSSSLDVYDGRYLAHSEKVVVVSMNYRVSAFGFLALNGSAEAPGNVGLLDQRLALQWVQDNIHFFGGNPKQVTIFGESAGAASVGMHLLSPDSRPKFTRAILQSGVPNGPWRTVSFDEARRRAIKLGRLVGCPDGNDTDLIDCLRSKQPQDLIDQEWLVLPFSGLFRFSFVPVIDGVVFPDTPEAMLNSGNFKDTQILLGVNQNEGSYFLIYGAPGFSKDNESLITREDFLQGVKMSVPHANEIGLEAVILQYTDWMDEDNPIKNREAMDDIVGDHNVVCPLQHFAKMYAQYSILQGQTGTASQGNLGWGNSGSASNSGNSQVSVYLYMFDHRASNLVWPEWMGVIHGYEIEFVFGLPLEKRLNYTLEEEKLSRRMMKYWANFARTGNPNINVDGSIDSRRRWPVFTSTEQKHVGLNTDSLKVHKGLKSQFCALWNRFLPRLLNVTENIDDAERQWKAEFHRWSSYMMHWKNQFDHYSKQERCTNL
Acetylcholinesterase, sequence (O42275 whole entry): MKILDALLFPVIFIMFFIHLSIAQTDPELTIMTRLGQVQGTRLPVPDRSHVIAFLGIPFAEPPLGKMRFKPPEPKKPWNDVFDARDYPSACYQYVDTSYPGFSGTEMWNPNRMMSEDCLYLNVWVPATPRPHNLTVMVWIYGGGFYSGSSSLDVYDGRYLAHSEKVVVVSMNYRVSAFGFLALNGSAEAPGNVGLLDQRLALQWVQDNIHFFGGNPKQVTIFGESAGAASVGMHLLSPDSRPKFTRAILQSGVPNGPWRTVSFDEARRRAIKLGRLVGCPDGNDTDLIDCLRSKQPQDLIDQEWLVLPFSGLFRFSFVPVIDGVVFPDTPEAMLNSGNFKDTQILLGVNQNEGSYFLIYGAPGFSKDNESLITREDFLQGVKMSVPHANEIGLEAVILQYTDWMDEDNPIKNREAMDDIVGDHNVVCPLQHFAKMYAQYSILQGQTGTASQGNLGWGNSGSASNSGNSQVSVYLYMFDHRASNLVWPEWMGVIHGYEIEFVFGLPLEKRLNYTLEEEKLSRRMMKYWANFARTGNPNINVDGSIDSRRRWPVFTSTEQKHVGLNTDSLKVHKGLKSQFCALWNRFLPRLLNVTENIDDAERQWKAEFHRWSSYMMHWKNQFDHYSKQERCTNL
Intestinal-type alkaline phosphatase (Bos taurus), sequence (P19111 20-506 limits assumed): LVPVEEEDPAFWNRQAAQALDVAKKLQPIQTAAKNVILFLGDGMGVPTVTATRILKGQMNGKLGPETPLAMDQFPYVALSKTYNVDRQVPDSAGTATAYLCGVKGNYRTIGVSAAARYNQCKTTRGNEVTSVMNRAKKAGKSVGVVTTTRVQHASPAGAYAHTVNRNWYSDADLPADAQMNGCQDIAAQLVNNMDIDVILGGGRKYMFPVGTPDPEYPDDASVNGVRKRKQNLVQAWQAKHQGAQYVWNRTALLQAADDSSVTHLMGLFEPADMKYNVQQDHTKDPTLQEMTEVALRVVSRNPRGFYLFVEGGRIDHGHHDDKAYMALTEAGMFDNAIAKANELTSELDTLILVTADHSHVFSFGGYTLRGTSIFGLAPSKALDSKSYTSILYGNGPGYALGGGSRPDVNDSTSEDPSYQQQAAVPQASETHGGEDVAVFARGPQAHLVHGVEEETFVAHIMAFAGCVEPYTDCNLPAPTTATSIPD

Compound	inhibition of growth at 0.1 µM [1] [%]	inhibition at 1 µM (Leishmania major [2]) [%]	inhibition at 100 µM (Leishmania major [3]) [%]	inhibition [4] [%]	inhibition of growth at 1 µM [5] [%]	inhibition of growth at 1 µM (NCI-H157 [6]) [%]	inhibition of growth at 100 µM (NCI-H157 [7]) [%]	inhibition of growth at 10 µM (NCI-H157 [8]) [%]	inhibition of growth at 0.1 µM (NCI-H157 [9]) [%]	inhibition at 0.1 µM (Leishmania major [10]) [%]	inhibition of growth at 100 µM [11] [%]	inhibition at 10 µM (Leishmania major [12]) [%]	pIC50 (Cholinesterase)	inhibition of growth at 10 µM [13] [%]	inhibition [14] [%]	inhibition (Cholinesterase) [%]	pIC50 (Acetylcholinesterase)	pIC50 [15]
Cc1ccc(C2=Nn3c(nnc3-c3ccncc3)SC2)cc1	53.1	37.7	43.9	35.7	62	53.2	63.8	57.3	50.3	34.5	72.6	39.8	4.58	68.7	46.1	–	–	–
COc1cccc(C2=Nn3c(nnc3-c3ccncc3)SC2)c1	52.4	32.3	38.6	38.5	66.7	47.5	54.4	51.1	43.1	29.3	73.3	35.2	–	69.9	–	28.9	4.62	–
c1cc(-c2nnc3sc(-c4ccoc4)nn23)ccn1	20.3	48.5	54.6	–	23.3	57.7	64.3	61.6	54.8	45.2	31.2	51.5	4.44	28.7	34.6	–	–	5.11
Clc1ccc(C2=Nn3c(nnc3-c3ccncc3)SC2)cc1Cl	52.8	52.3	59.8	–	56.5	63.5	72.1	67.4	59.4	49.3	63.5	56.4	4.91	59.4	46	–	–	5.88
Cc1occc1-c1nn2c(-c3ccncc3)nnc2s1	54.6	27.3	34.9	29.9	57	51.9	58.4	55.1	47.1	25.1	64.7	30.8	–	61.6	–	41.2	4.29	–
Oc1ccccc1OCc1nn2c(-c3ccncc3)nnc2s1	43.8	31.2	37.2	46	46.3	35.9	41.8	37.3	31.8	27.8	53.8	34.6	4.74	49.9	–	–	4.27	–
Clc1cccc(C2=Nn3c(nnc3-c3ccncc3)SC2)c1	46.2	34.6	41.8	48	50.3	60.8	67.4	63.8	57.4	31.7	56.4	38.3	4.40	53.3	–	–	4.64	–
Fc1cc(Cl)c(-c2nn3c(-c4ccncc4)nnc3s2)cc1F	46.7	35.4	40.3	31.6	49.7	41.4	49.2	45.2	36.4	31.3	58.9	37.9	–	53.9	47.2	18.2	–	–
